Source: PubChem
MEKK2mut PB1 HTS – signal of MEK5 binding to mutant human MEKK2 PB1 domain; AID 1530; percent response, % at 10 µM; bead flow cytometry, Alexa488-MEK5 binding to MEKK2 mutant; hit rate 0.35% among 290,000; in the data active means percent response above about 24%, passing the limit was not always enough
Apaf-1 inh – inhibitors of human Apaf-1 apoptosome; O14727; reconstituted apoptosome caspase-3 activity, DEVD-Rh110 fluorescence; inhibition, % at 20 µM; hit rate 0.71% among 330,000; active means inhibition of at least 40% at 20 µM;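 further: plate controls were DMSO wells for no effect and DEVD-CHO caspase inhibitor wells for full effect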
Target sequence (O14727 whole entry, looked up): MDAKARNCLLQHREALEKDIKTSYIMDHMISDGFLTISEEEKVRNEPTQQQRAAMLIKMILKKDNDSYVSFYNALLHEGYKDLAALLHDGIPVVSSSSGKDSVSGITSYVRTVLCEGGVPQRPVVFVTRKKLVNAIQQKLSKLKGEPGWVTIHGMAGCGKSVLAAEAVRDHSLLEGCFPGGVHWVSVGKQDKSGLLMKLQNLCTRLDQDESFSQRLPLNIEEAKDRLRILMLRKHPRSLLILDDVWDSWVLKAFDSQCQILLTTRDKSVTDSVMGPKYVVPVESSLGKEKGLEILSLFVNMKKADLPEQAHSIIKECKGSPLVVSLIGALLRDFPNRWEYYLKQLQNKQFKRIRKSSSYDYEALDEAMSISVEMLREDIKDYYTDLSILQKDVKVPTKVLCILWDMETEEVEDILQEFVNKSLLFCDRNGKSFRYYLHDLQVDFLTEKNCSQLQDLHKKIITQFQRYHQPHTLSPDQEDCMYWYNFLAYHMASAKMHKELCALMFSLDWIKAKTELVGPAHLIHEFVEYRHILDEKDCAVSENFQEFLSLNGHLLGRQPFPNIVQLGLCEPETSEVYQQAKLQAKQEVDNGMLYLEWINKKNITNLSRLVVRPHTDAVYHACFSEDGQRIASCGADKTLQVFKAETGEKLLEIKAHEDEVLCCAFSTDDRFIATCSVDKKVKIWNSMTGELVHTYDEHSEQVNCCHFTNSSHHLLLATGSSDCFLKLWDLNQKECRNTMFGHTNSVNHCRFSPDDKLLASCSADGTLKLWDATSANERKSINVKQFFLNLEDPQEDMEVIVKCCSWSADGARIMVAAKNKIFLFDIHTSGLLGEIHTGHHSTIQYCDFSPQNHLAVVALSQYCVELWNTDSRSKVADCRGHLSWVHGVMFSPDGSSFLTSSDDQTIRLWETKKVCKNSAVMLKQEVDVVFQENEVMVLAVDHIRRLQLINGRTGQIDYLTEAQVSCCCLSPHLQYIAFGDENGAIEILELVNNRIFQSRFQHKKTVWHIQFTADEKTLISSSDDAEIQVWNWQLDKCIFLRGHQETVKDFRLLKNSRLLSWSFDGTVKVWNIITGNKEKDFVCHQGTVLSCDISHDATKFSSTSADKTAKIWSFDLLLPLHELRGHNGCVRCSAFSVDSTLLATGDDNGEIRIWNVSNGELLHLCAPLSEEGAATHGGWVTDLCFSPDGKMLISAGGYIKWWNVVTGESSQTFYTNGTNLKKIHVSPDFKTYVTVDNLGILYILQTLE
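Medium: Hepes buffer, pH 7.5 / System: biochemical Apaf-1 apoptosome reconstitution / Measured by: Rh110 fluorescence, excitation 480 nm, emission 540 nm / Times: compound with Apaf-1, dATP, procaspase-3 30 min, then 50 min reaction, room temperature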
UBC13 polyUb – blocks human UBC13 polyubiquitin chain formation. P61088. TR-FRET. inhibition, % at 20 µM. hit rate 0.47% among 330,000. AID 485273; in the data active means inhibition above about 45%, passing the limit was not always enough; inconclusive means no clear call, values can overlap the other calls
MEKK2 WT-MEK5 – raises or lowers MEK5 binding to wildtype human MEKK2 PB1 domain | bead flow cytometry, Alexa488-MEK5 binding to MEKK2 WT; actives lie on both sides | binding response (% of control), % at 10 µM | hit rate 1.1% among 290,000 | AID 1531; in the data active means binding response below about 67% or above about 130%; inconclusive means no clear call, values can overlap the other calls; inactive means in between
MEKK3 PB1 HTS – raises or lowers MEK5 binding to the human MEKK3 PB1 domain | AID 1529 | binding response (% of control), % at 10 µM | hit rate 1.4% among 290,000 | Q99759 | bead-based flow cytometry, Alexa488-MEK5 binding to MEKK3; actives lie on both sides; 0 = blocked by unlabeled MEK5, 100 = vehicle;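 active means binding response more than 3 SD above or below the average of its plate-row segment, actives on both sides; inconclusive means wells at one plate position flagged as instrument error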;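 further: Alexa488 bead fluorescence after subtracting the streptavidin-only scavenger bead signal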
Casp3 counter – caspase-3 inhibition (UBC13 counter-screen); shares compounds with UBC13 polyUb; Recombinant caspase-3, Caspase-Glo 3/7 luminescence, 60 min; inhibition, % at 20 µM; hit rate 4% among 1,400; AID 488856;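 active means mean inhibition across replicates above about 26%, limit read from the data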;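 further: plate controls were DMSO with caspase-3 for no effect and DMSO wells lacking enzyme for full effect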
UBC13 conf – human UBC13 polyubiquitin inhibition, confirmed; hit rate 68% among 1,400; inhibition, % at 10 µM; AID 488859; shares compounds with UBC13 polyUb; UBC13 polyubiquitination, TR-FRET, biochemical; in the data active means inhibition above about 45%; inconclusive means no clear call, values can overlap the other calls
An asterisk follows results filed as active. Shown are actives, neighbours in structure and some others; about 2.9% of the full set was active somewhere.

Screening O=C(OCc1c(F)cccc1Cl)c1cnc(Cl)c(Cl)c1 returned MEKK2mut PB1 HTS -1.0, Apaf-1 inh 7.0, UBC13 polyUb 1.8, MEKK2 WT-MEK5 99.0 and MEKK3 PB1 HTS 100.0.
For CC1CCCC(NC(=O)CSc2ncnc3ccccc23)C1C (centres undefined) the results were Apaf-1 inh -1.0, UBC13 polyUb 45.8*, Casp3 counter 3.3 and UBC13 conf 34.2.
Screening C#CCOCCOCCOCCNc1nc(N2CCOCC2)nc(N2CCN(C(=O)CCCCCCCCCCNC(=O)[C@H](CO)n3cc(CCCCCN)nn3)CC2)n1 returned Apaf-1 inh 43.5*, UBC13 polyUb 61.5*, Casp3 counter -1.8 and UBC13 conf 37.8.
Screening CCOC(=O)Cc1csc(NC(=O)COc2ccc(OC)cc2)n1 returned MEKK2mut PB1 HTS 5.0, Apaf-1 inh 1.6, UBC13 polyUb 4.6, MEKK2 WT-MEK5 99.0 and MEKK3 PB1 HTS 99.0.
Screening O=C(CSc1nc2ccsc2c(=O)n1Cc1ccc(C(=O)O)cc1)NCC1CCCO1 (centres undefined) returned MEKK2mut PB1 HTS -1.0, Apaf-1 inh 3.8, UBC13 polyUb 69.1*, MEKK2 WT-MEK5 97.0, MEKK3 PB1 HTS 97.0, Casp3 counter -4.1 and UBC13 conf 76.6*.
`O=C(O)CC1(CC(=O)Nc2ccccc2Br)CCCC1` gave Apaf-1 inh 2.6 and UBC13 polyUb -0.7.
For Cc1ccc(C(C(=O)NCC2CCCO2)N(C(=O)c2snc(C(N)=O)c2N)c2ccc(F)cc2)o1 (centres undefined) the results were MEKK2mut PB1 HTS 2.0, Apaf-1 inh 13.3, UBC13 polyUb 46.3*, MEKK2 WT-MEK5 104.0, MEKK3 PB1 HTS 100.0, Casp3 counter -4.6 and UBC13 conf 38.9.
`Cn1c2ccccc2c(=O)c2ccc(NCCc3cccs3)cc21` gave Apaf-1 inh 30.5, UBC13 polyUb 45.4*, Casp3 counter 88.4* and UBC13 conf inconclusive.
`CCOc1ccc(N(CC(=O)NCc2ccc(F)cc2)C(=O)CCC(=O)Nc2nccs2)cc1` gave MEKK2mut PB1 HTS -2.0, Apaf-1 inh 9.7, UBC13 polyUb -5.0, MEKK2 WT-MEK5 101.0 and MEKK3 PB1 HTS 102.0.
For CS(=O)(=O)c1ncc(Cl)c(C(=O)Nc2ccc(OC(F)F)cc2)n1 the results were MEKK2mut PB1 HTS 8.0, Apaf-1 inh -14.5, UBC13 polyUb 37.9, MEKK2 WT-MEK5 109.0 and MEKK3 PB1 HTS 108.0.
CC(=O)N(Cc1ccccc1)Cc1cn(CCC#N)nc1-c1cccc([N+](=O)[O-])c1 was read as MEKK2mut PB1 HTS 3.0, Apaf-1 inh 2.0, UBC13 polyUb 2.5, MEKK2 WT-MEK5 100.0 and MEKK3 PB1 HTS 99.0.
CN(C)S(=O)(=O)c1cccc(COc2ncnc3c(Cl)cc(Cl)cc23)c1 was read as MEKK2mut PB1 HTS -3.0, Apaf-1 inh 3.0, UBC13 polyUb 63.7*, MEKK2 WT-MEK5 101.0, MEKK3 PB1 HTS 101.0, Casp3 counter 5.9 and UBC13 conf 76.4*.
For Cc1ccc(OCCCC(=O)NNC(=O)c2ccccn2)cc1 the results were Apaf-1 inh 0.8, UBC13 polyUb 56.4*, Casp3 counter -0.3 and UBC13 conf 42.8.
COc1ccc(NCC(=O)Nc2cccc(C(F)(F)F)c2)cc1S(=O)(=O)N1CCOCC1 was read as Apaf-1 inh 4.8 and UBC13 polyUb 0.6.
For CCN(CC)CCN(C(=O)c1ccc(S(=O)(=O)N(C)C2CCCCC2)cc1)c1nc2c(C)cccc2s1 the results were MEKK2mut PB1 HTS 19.0, Apaf-1 inh 19.5, UBC13 polyUb -0.7, MEKK2 WT-MEK5 133.0 and MEKK3 PB1 HTS 107.0.
`CC(=O)N1CCC(N(CCN2CCOCC2)C(=S)Nc2ccccc2C)CC1` gave MEKK2mut PB1 HTS 1.0, Apaf-1 inh -8.6, UBC13 polyUb 10.7, MEKK2 WT-MEK5 106.0 and MEKK3 PB1 HTS 104.0.
For O=C(CN(Cc1ccccc1)C(=O)c1csnn1)NCc1ccccc1 the results were MEKK2mut PB1 HTS 5.0, Apaf-1 inh 2.7, UBC13 polyUb 12.2, MEKK2 WT-MEK5 126.0 and MEKK3 PB1 HTS 127.0.
`COc1cccc(NC(=O)N2CCCC2C(=O)NCc2ccccc2F)c1` (centres undefined) gave MEKK2mut PB1 HTS 5.0, Apaf-1 inh -13.4, UBC13 polyUb 3.6, MEKK2 WT-MEK5 102.0 and MEKK3 PB1 HTS 99.0.
`Cc1ccc(C)c(Cn2nnc3c(=O)[nH]c(C4CCCN(C(=O)c5cccs5)C4)nc32)c1` (centres undefined) gave MEKK2mut PB1 HTS -5.0, Apaf-1 inh 25.7, UBC13 polyUb -3.7, MEKK2 WT-MEK5 90.0 and MEKK3 PB1 HTS 98.0.
COc1ccc(C2=Nn3c(nnc3-c3ccccc3F)SC2)cc1OC1CCOC1 (centres undefined) was read as Apaf-1 inh 20.5, UBC13 polyUb 45.7*, Casp3 counter -0.9 and UBC13 conf 31.0.
Oc1ccc(C[C@H]2CNCCN2CCCCC2CCCCC2)cc1 was read as Apaf-1 inh 40.6*, UBC13 polyUb 58.1*, Casp3 counter -3.9 and UBC13 conf 26.4.
Screening CSc1ccc(S(=O)(=O)N2CCC(C(=O)Nc3ccc(C(N)=O)cc3)CC2)cc1 returned MEKK2mut PB1 HTS -5.0, Apaf-1 inh -1.2, UBC13 polyUb 0.6, MEKK2 WT-MEK5 96.0 and MEKK3 PB1 HTS 98.0.
Screening COc1ccc(C)cc1CN(C)c1ccc(S(=O)(=O)N2CCN(C)CC2)cn1 returned Apaf-1 inh 17.7 and UBC13 polyUb 3.1.
For CCc1ccc(C(=O)Nn2c(C)nc3ccccc3c2=O)cc1 the results were MEKK2mut PB1 HTS 8.0, Apaf-1 inh 1.0, UBC13 polyUb 60.3*, MEKK2 WT-MEK5 112.0, MEKK3 PB1 HTS 108.0, Casp3 counter -2.4 and UBC13 conf 63.6*.
`CCOc1ccc(N(C(=O)c2snc(C(N)=O)c2N)C(C(=O)NCC2CCCO2)c2ccc(C)o2)cc1` (centres undefined) gave MEKK2mut PB1 HTS 7.0, Apaf-1 inh 3.9, UBC13 polyUb 74.2*, MEKK2 WT-MEK5 100.0, MEKK3 PB1 HTS 104.0, Casp3 counter -0.2 and UBC13 conf 81.7*.
For O=C(COc1ccc(Cl)cc1)NNC(=O)c1ccccn1 the results were Apaf-1 inh 11.0, UBC13 polyUb 71.0*, Casp3 counter -1.6 and UBC13 conf 97.0*.
For CC(C)(C)OC(=O)C[C@@H]1C/C=C\C[C@@H](CC(=O)N[C@H](CO)Cc2ccccc2)C(=O)N2CCC[C@H]2COC1=O the results were Apaf-1 inh -1.9 and UBC13 polyUb 5.5.
`Oc1ccc(Cl)cc1Nc1nc(NCC2CCCO2)c2ccccc2n1` (centres undefined) gave MEKK2mut PB1 HTS 8.0, Apaf-1 inh 24.4, UBC13 polyUb 53.4*, MEKK2 WT-MEK5 125.0, MEKK3 PB1 HTS 104.0, Casp3 counter -1.2 and UBC13 conf 66.6*.
